Test results reported in ChEMBL document CHEMBL1765010, “Reversible competitive α-ketoheterocycle inhibitors of fatty acid amide hydrolase containing additional conformational constraints in the acyl side chain: orally active, long-acting analgesics” (J Med Chem, 2011).
Calls of active or inactive are those of the source.

How the values were obtained:
[1] = Inhibition of full-length human FAAH expressed in COS-7 cells assessed as [14C]-labeled oleamide to oleic acid conversion; type: cell-based
Outline: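 Substrate 20 μM 14C-oleamide; three inhibitor concentrations. Reaction stopped in 0.1 N HCl at three time points, extracted with EtOAc and read by TLC.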

Mus musculus [2] = test: Antinociceptive activity in CD1 mouse assessed as thermal-stimulus induced tail flick latency at 1 to 3.2 mg/kg, iv after 150 mins; type: functional, organism-based
Outline: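 Mice given compound i.v.; tail-flick latency to 52 °C water measured at several times after dosing. Animals not responding within 5 s at baseline were excluded, and a 10 s cut-off was scored as 100%. % antinociception = 100 × (test − control latency)/(10 − control latency).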

[3] = Half life in human liver microsomes; type: ADME, Microsome
Mus musculus [4] = test: Inhibition of FAAH in C57Bl/6J mouse liver assessed as increase of 2-arachidonoylglycerol level at 30 mg/kg, ip after 1 hr relative to control; type: functional; settings: route intraperitoneal
Mus musculus [5] = test: Inhibition of FAAH in C57Bl/6J mouse brain assessed as increase of anandamide level at 30 mg/kg, ip after 1 hr relative to control; type: functional; settings: route intraperitoneal
Outline: (§1)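 Male C57Bl/6J mice (<6 months, 20–28 g) dosed i.p. at 30 mg/kg in 18:1:1 saline:ethanol:emulphor emulsion; brains taken 1 h later. One mouse in the initial screen, 3 per group in the follow-up. Brain homogenized in CHCl3:MeOH:Tris pH 8.0 with deuterated lipid standards; organic extract quantified by reverse-phase C18 LC-ESI-MS/MS against vehicle controls.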

Mus musculus [6] = test: Inhibition of FAAH in C57Bl/6J mouse liver assessed as increase of anandamide level at 30 mg/kg, ip after 1 hr relative to control; type: functional; settings: route intraperitoneal
Mus musculus [7] = test: Inhibition of FAAH in C57Bl/6J mouse liver assessed as increase of N-palmitoyl ethanolamine level at 30 mg/kg, ip after 1 hr relative to control; type: functional; settings: route intraperitoneal
[8] = Half life in rat liver microsomes; type: ADME, Microsome
Mus musculus [9] = test: Inhibition of FAAH in C57Bl/6J mouse brain assessed as increase of anandamide level at 50 mg/kg, po after 1 hr relative to control; type: functional
Outline: (§2)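 Male C57Bl/6J mice (<6 months, 20–28 g) given compound orally as a PEG300 solution at 10, 25 or 50 mg/kg, with 3 mice per group in the 50 mg/kg p.o. comparison; brains collected 1 h post-dose. Lipids extracted in CHCl3:MeOH:Tris pH 8.0 with deuterated internal standards, then measured by C18 LC-ESI-MS/MS relative to vehicle-treated mice.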

Mus musculus [10] = test: Inhibition of FAAH in C57Bl/6J mouse brain assessed as increase of N-palmitoyl ethanolamine level at 30 mg/kg, ip after 1 hr relative to control; type: functional; settings: route intraperitoneal; outline: as §1
[11] = target: T1, Fatty-acid amide hydrolase 1 (Rattus norvegicus, UniProt P97612); test: Inhibition of rat FAAH expressed in E. coli assessed as [14C]-labeled oleamide to oleic acid conversion
T1 sequence (P97612 whole entry): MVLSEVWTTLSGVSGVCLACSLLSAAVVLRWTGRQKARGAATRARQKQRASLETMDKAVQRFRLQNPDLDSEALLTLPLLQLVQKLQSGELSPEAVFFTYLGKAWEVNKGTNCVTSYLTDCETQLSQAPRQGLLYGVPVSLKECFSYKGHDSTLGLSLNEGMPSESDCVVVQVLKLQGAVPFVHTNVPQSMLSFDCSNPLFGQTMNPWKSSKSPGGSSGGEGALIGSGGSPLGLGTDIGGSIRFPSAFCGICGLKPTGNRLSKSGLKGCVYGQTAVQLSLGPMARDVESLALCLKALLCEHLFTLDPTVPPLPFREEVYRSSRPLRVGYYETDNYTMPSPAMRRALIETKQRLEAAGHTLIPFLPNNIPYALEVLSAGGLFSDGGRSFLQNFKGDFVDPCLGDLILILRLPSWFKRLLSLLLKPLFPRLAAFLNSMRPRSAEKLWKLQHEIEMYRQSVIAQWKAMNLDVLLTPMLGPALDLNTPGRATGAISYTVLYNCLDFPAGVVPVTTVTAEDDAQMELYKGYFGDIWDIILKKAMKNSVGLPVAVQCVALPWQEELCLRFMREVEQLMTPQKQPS

Mus musculus [12] = test: Inhibition of FAAH in C57Bl/6J mouse brain assessed as increase of 2-arachidonoylglycerol level at 30 mg/kg, ip after 1 hr relative to control; type: functional; settings: route intraperitoneal; outline: as §1
Mus musculus [13] = test: Inhibition of FAAH in C57Bl/6J mouse brain assessed as increase of arachidonic acid level at 30 mg/kg, ip after 1 hr relative to control; type: functional; settings: route intraperitoneal; outline: as §1
[14] = target: T1, Fatty-acid amide hydrolase 1; test: Inhibition of rat recombinant FAAH expressed in Escherichia coli assessed as [14C]-labeled oleamide to oleic acid conversion
[15] = target: T2, Fatty-acid amide hydrolase 1 (Homo sapiens) (UniProt O00519); test: Reversible inhibition of full-length human FAAH expressed in COS-7 cells by Lineweaver-Burk analysis; type: cell-based
T2 sequence (whole entry): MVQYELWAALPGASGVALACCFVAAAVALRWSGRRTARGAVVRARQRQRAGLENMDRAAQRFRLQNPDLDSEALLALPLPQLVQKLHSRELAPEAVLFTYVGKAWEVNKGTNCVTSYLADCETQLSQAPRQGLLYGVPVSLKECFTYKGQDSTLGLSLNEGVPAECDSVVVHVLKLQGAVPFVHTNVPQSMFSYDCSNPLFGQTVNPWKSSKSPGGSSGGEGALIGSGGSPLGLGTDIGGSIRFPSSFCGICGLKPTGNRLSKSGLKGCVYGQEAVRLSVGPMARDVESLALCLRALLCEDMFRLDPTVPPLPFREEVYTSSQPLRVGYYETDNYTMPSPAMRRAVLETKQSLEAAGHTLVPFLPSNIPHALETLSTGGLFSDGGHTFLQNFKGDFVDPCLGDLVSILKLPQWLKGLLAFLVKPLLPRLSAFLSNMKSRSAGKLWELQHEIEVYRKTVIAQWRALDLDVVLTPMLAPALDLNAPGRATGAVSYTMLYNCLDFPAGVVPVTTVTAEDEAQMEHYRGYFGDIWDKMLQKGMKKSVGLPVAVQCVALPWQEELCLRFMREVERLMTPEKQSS
Outline: (§3)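 Solubilized membrane lysate of COS-7 cells transiently transfected with full-length human FAAH cDNA. Aliquots quenched in 0.1 N HCl at three times; oleamide/oleic acid extracted into EtOAc and separated by TLC. Initial rates (≤10–20% conversion) analysed by Lineweaver–Burk plot.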

Mus musculus [16] = test: Antinociceptive activity in CD1 mouse assessed as thermal-stimulus induced tail flick latency at 1.8 to 5.6 mg/kg, iv after 30 to 60 mins; type: functional, organism-based
Outline: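 Tail flick at 52 °C in mice, dosed i.v. Baseline responders within 5 s were kept and retested at several times after dosing. Cut-off 10 s, scored 100%. % antinociception = 100 × (test latency − control latency)/(10 − control latency).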

[17] = target: T2, Fatty-acid amide hydrolase 1 (Homo sapiens); test: Competitive inhibition of full-length human FAAH expressed in COS-7 cells by Lineweaver-Burk analysis; type: cell-based; outline: as §3
Mus musculus [18] = test: Inhibition of FAAH in C57Bl/6J mouse brain assessed as increase of N-palmitoyl ethanolamine level at 50 mg/kg, po after 1 hr relative to control; type: functional; outline: as §2
Mus musculus [19] = test: Inhibition of FAAH in C57Bl/6J mouse brain assessed as increase of 2-arachidonoylglycerol level at 50 mg/kg, po after 1 hr relative to control; type: functional; outline: as §2

## COC(=O)c1cccc(-c2cnc(C(=O)C3Cc4ccc(OCc5ccccc5)cc4C3)o2)n1 (racemic)
[1]
  Ki: > 10000 nM

## CN1CC[C@]23c4c5ccc(O)c4O[C@H]2[C@@H](O)C=C[C@H]3[C@H]1C5
Mus musculus [2]
  Activity: Active

## O=C(c1ncco1)C1CCc2cc(OCc3ccccc3)ccc2C1 (racemic)
[1]
  Ki: > 10000 nM

## O=C(c1ncc(-c2ccccn2)o1)C1CCc2cc(OCc3ccccc3)ccc2C1 (stereo unspecified)
[3]
  half-life: 12 min

## O=C(c1ncco1)C1Cc2ccc(OCc3ccccc3)cc2C1 (racemic)
[1]
  Ki: > 24 nM

## O=C(CCCCCCc1ccccc1)c1ncc(-c2ccccn2)o1
Mus musculus [4]
  fold change (FC): 0.9
Mus musculus [5]
  fold change (FC): 3.3
Mus musculus [6]
  fold change (FC): 7
Mus musculus [7]
  fold change (FC): 1.6
[8]
  half-life: 2 min
Mus musculus [9]
  fold change (FC): 11
Mus musculus [10]
  fold change (FC): 4.6

## O=C(O)c1cccc(-c2cnc(C(=O)[C@@H]3CCc4cc(-c5ccccc5)ccc4C3)o2)n1
[11]
  Ki: 500 nM

## O=C(c1ncc(-c2ccccn2)o1)[C@@H]1Cc2ccc(OCc3ccccc3)cc2C1
[11]
  Ki: 110 nM

## COC(=O)c1cnc(C(=O)[C@@H]2CCc3cc(OCc4ccccc4)ccc3C2)o1
[11]
  Ki: 53 nM

## COC(=O)c1cccc(-c2cnc(C(=O)C3CCc4cc(OCc5ccccc5)ccc4C3)o2)n1 (racemic)
[1]
  Ki: > 10000 nM

## N#Cc1cnc(C(=O)[C@H]2CCc3cc(-c4ccccc4)ccc3C2)o1
[11]
  Ki: 3.4 nM

## O=C(c1ncc(-c2ccccn2)o1)[C@@H]1Cc2ccc(Oc3ccccc3)cc2C1
[11]
  Ki: 42 nM

## O=C(c1ncc(-c2ccccn2)o1)[C@@H]1Cc2ccc(-c3ccccc3)cc2C1
[11]
  Ki: 600 nM

## O=C(c1ncc(-c2ccccn2)o1)C1Cc2ccc(Oc3ccccc3)cc2C1 (stereo unspecified)
Mus musculus [12]
  fold change (FC): 0.8
Mus musculus [5]
  fold change (FC): 3
Mus musculus [10]
  fold change (FC): 7.4
Mus musculus [13]
  fold change (FC): 0.9

## O=C(c1ncco1)[C@H]1CCc2cc(Oc3ccccc3)ccc2C1
[11]
  Ki: 2.2 nM

## O=C(c1ncc(-c2ccccn2)o1)[C@H]1CCc2cc(-c3ccccc3)ccc2C1
[11]
  Ki: 7.2 nM

## COC(=O)c1nnc(C(=O)[C@H]2CCc3cc(Oc4ccccc4)ccc3C2)o1
[11]
  Ki: 1.5 nM

## O=C(O)c1cccc(-c2cnc(C(=O)[C@H]3CCc4cc(OCc5ccccc5)ccc4C3)o2)n1
[11]
  Ki: 34 nM

## O=C(c1nnc(-c2ccccn2)o1)[C@H]1CCc2cc(Oc3ccccc3)ccc2C1
[11]
  Ki: 1 nM

## N#Cc1cnc(C(=O)[C@H]2CCc3cc(Oc4ccccc4)ccc3C2)o1
[11]
  Ki: 1.3 nM

## COC(=O)c1cccc(-c2cnc(C(=O)C3Cc4ccc(-c5ccccc5)cc4C3)o2)n1 (racemic)
[11]
  Ki: 6.2 nM

## COC(=O)c1cnc(C(=O)[C@@H]2CCc3cc(-c4ccccc4)ccc3C2)o1
[11]
  Ki: 1400 nM

## O=C(O)c1cccc(-c2cnc(C(=O)C3Cc4ccc(-c5ccccc5)cc4C3)o2)n1 (racemic)
[11]
  Ki: 57 nM

## O=C(O)c1cccc(-c2cnc(C(=O)[C@H]3CCc4cc(Oc5ccccc5)ccc4C3)o2)n1
[14]
  Ki: 25 nM
Mus musculus [12]
  fold change (FC): 1
Mus musculus [4]
  fold change (FC): 1.1
Mus musculus [5]
  fold change (FC): 1.5
[15]
  inhibition: Active
Mus musculus [6]
  fold change (FC): 5
Mus musculus [16]
  Activity: Active
Mus musculus [7]
  fold change (FC): 2.1
Mus musculus [9]
  fold change (FC): 3.5
Mus musculus [10]
  fold change (FC): 2
[17]
  inhibition: Active
Mus musculus [13]
  fold change (FC): 0.7
Mus musculus [18]
  fold change (FC): 3.7
Mus musculus [19]
  fold change (FC): 1.4

## O=C(c1ncc(I)o1)[C@@H]1CCc2cc(OCc3ccccc3)ccc2C1
[11]
  Ki: 700 nM

## COC(=O)c1cccc(-c2cnc(C(=O)[C@H]3CCc4cc(OCc5ccccc5)ccc4C3)o2)n1
[11]
  Ki: 18 nM

## O=C(O)c1cccc(-c2cnc(C(=O)C3Cc4ccc(Oc5ccccc5)cc4C3)o2)n1 (stereo unspecified)
Mus musculus [12]
  fold change (FC): 0.9
Mus musculus [5]
  fold change (FC): 1
Mus musculus [10]
  fold change (FC): 1.2
Mus musculus [13]
  fold change (FC): 0.8

## O=C(c1ncc(-c2ccccn2)o1)[C@H]1Cc2ccc(-c3ccccc3)cc2C1
[11]
  Ki: 1.9 nM

## O=C(c1ncco1)[C@H]1CCc2ccccc2C1
[11]
  Ki: 5100 nM

## COC(=O)c1cccc(-c2cnc(C(=O)[C@@H]3CCc4cc(Oc5ccccc5)ccc4C3)o2)n1
[11]
  Ki: 870 nM

## O=C(O)c1cccc(-c2cnc(C(=O)[C@H]3CCc4cc(-c5ccccc5)ccc4C3)o2)n1
[11]
  Ki: 39 nM

## COC(=O)c1cccc(-c2cnc(C(=O)[C@@H]3Cc4ccc(Oc5ccccc5)cc4C3)o2)n1
[11]
  Ki: 790 nM

## O=C(O)c1cccc(-c2cnc(C(=O)[C@@H]3CCc4cc(Oc5ccccc5)ccc4C3)o2)n1
[11]
  Ki: 220 nM

## O=C(c1ncc(I)o1)[C@H]1CCc2cc(OCc3ccccc3)ccc2C1
[11]
  Ki: 4.1 nM

## O=C(O)c1cccc(-c2cnc(C(=O)[C@H]3Cc4ccc(Oc5ccccc5)cc4C3)o2)n1
[11]
  Ki: 71 nM

## O=C(c1ncco1)[C@@H]1CCc2cc(OCc3ccccc3)ccc2C1
[11]
  Ki: 87 nM
